We go through eleven compounds from ChEMBL document CHEMBL1142037, “Cyclization-activated prodrugs. Synthesis, reactivity and toxicity of dipeptide esters of paracetamol” (Bioorg Med Chem Lett, 2005).

A short description of series [1]: Relative rate constant for release of paracetamol was determined. The series is classed as ADME.
A short description of series [2]: Half life required for the release of paracetamol. The series is classed as ADME.
Series [3] is described as follows: Rate constant for release of paracetamol was determined. The series is classed as ADME.
Series [4] is filed under the species Mus musculus. Briefly: Effect on glutathione levels in mice. The series is classed as functional. In outline:
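Male BALB/c mice (17–21 g, 5 weeks old), four per group, given a single ip dose of 3.3 mmol/kg in 30% propyleneglycol. Controls received vehicle ip. Livers were taken 2 h after dosing and kept on ice. Reduced glutathione in liver homogenate was measured at once with DTNB and reported as µmol/g tissue.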

As for `CC(=O)Nc1ccc(OC(=O)CNC(=O)[C@@H]2CCCN2)cc1.O=C(O)C(F)(F)F`, in series [1], the Krelative is listed as 0.41. In addition, the T1/2 in series [2] came to 2 min. Also, the K obs in series [3] amounted to 0.0059 s⁻¹.
For the compound `CC(=O)Nc1ccc(OC(=O)CNC(=O)[C@@H](N)C(C)C)cc1.O=C(O)C(F)(F)F`, the Krelative in series [1] is recorded as 0.05. For the same compound, the T1/2 in series [2] is recorded as 16 min. In series [3], this compound showed a K obs of 0.00071 s⁻¹. Besides, in series [4], the Glutathione levels was found to be 3.87 umol/g tissue.
As for `CC(=O)Nc1ccc(OC(=O)CNC(=O)[C@@H](N)Cc2ccccc2)cc1.O=C(O)C(F)(F)F`, the Krelative in series [1] is 0.06. In series [2], the T1/2 is listed as 14 min. In series [3], this compound came in with a K obs of 0.000821 s⁻¹. This compound also returned a Glutathione levels in series [4] of 2.68 umol/g tissue.
In the case of `CC(=O)Nc1ccc(OC(=O)CN(C)C(=O)CN)cc1.O=C(O)C(F)(F)F`, the K obs result in series [3] was “Too fast to be monitored”.
`CC(=O)Nc1ccc(OC(=O)[C@@H](NC(=O)CN)C(C)C)cc1.O=C(O)C(F)(F)F` yielded a Krelative in series [1] of 0.04. This compound displayed a T1/2 in series [2] of 20 min. The K obs in series [3] was found to be 0.00057 s⁻¹.
The like results for `CC(=O)Nc1ccc(OC(=O)[C@H](C)NC(=O)CN)cc1.O=C(O)C(F)(F)F` were, in that order, 0.94, 0.9 min and 0.0134 s⁻¹.
As for `CC(=O)Nc1ccc(OC(=O)[C@@H]2CCCN2C(=O)CN)cc1.O=C(O)C(F)(F)F`, in series [3], the K obs result was “Too fast to be monitored”.
`CC(=O)Nc1ccc(OC(=O)CNC(=O)CN)cc1.O=C(O)C(F)(F)F` came in with a Krelative in series [1] of 1. The T1/2 in series [2] turned out to be 0.8 min. In addition, the K obs in series [3] worked out at 0.0143 s⁻¹.
Take `CNCC(=O)NCC(=O)Oc1ccc(NC(C)=O)cc1.O=C(O)C(F)(F)F`: in series [3], the K obs entry is “Too fast to be monitored”.
In turn, `CC(=O)Nc1ccc(OC(=O)[C@H](Cc2ccccc2)NC(=O)CN)cc1.O=C(O)C(F)(F)F` gave a Krelative in series [1] of 0.4. The compound also displayed a T1/2 in series [2] of 2 min. The K obs in series [3] worked out at 0.00564 s⁻¹. In series [4], this compound came in with a Glutathione levels of 3.74 umol/g tissue.
Consider `CC(=O)Nc1ccc(OC(=O)CNC(=O)[C@H](C)N)cc1.O=C(O)C(F)(F)F`, for which the Krelative in series [1] came to 0.24. Further, in series [2], the T1/2 is 3 min. This compound gave a K obs in series [3] of 0.0034 s⁻¹.
